Results from ChEMBL document CHEMBL1158167, “Synthesis, binding properties and receptor docking of 4-halo-6-[2-(4-arylpiperazin-1-yl)ethyl]-1H-benzimidazoles, mixed ligands of D2 and 5-HT1A receptors” (Eur J Med Chem, 2008).

Legend:
D(2) dopamine receptor = D(2) dopamine receptor (Bos taurus, UniProt P20288); assay: Displacement of [3H]Spiperone from dopamine D2 receptor in bovine caudate nuclei synaptosomal membrane by liquid scintillation spectrometry
Method in brief: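 Membranes (0.7 mg/ml protein) incubated 20 min at 37 °C with 0.2 nM [3H]spiperone and 8–10 test compound concentrations (10^-5–10^-10 M). Ketanserin […] blocks 5-HT2 sites. Nonspecific binding defined with […] (+)-butaclamol. GF/C filtration, scintillation counting. Ki; 3–4 experiments in triplicate.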

[1] = Displacement of [3H]8-OH-DPAT from 5HT1A receptor in bovine hippocampi synaptosomal membrane by liquid scintillation spectrometry; type: tissue-based, Bos taurus, Hippocampus
D(1A) dopamine receptor = D(1A) dopamine receptor (Bos taurus, UniProt Q95136); assay: Displacement of [3H]SCH23390 from dopamine D1 receptor in bovine caudate nuclei synaptosomal membrane by liquid scintillation spectrometry
Chain of D(1A) dopamine receptor (Q95136 whole entry): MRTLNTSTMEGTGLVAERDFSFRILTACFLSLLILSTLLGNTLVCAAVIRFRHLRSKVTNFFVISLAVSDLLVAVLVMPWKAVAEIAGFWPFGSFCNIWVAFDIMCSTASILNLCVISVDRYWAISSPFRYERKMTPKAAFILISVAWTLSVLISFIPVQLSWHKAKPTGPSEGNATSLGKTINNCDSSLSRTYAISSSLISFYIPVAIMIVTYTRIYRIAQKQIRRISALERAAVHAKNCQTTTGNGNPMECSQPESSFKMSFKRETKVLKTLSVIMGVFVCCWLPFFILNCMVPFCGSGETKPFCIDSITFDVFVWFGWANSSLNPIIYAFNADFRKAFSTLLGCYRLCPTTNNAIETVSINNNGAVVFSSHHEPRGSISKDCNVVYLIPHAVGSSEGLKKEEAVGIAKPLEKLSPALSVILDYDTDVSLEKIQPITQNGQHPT

Chain of D(2) dopamine receptor (P20288 whole entry): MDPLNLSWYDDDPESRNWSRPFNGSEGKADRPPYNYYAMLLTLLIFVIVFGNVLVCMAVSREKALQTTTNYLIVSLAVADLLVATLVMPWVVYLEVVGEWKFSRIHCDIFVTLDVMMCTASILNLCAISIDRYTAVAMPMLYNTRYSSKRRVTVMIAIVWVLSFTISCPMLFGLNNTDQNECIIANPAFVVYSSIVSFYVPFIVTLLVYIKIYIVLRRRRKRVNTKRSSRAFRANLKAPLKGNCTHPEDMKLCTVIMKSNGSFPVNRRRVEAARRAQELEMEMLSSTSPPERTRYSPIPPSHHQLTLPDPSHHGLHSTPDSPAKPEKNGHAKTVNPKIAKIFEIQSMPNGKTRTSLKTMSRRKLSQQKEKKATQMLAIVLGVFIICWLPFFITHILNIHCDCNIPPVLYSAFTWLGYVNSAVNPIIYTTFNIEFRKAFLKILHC

Row | Structure (SMILES) | Ki (D(2) dopamine receptor) | Ki [1] | Ki (D(1A) dopamine receptor)
1 | COc1ccccc1N1CCN(CCc2cc(Br)c3nc[nH]c3c2)CC1 | 0.56 nM | 1.4 nM | > 1000 nM
2 | c1ccc(N2CCN(CCc3ccc4nc[nH]c4c3)CC2)cc1 | 138 nM | 197 nM | > 1000 nM
3 | Clc1ccccc1N1CCN(CCc2ccc3nc[nH]c3c2)CC1 | 59.7 nM | 243 nM | –
4 | Brc1cc(CCN2CCN(c3ccccc3)CC2)cc2[nH]cnc12 | 61.9 nM | 24.1 nM | > 1000 nM
5 | Clc1ccccc1N1CCN(CCc2cc(Br)c3nc[nH]c3c2)CC1 | 84.7 nM | 89.6 nM | > 1000 nM
6 | Clc1cc(CCN2CCN(c3ncccn3)CC2)cc2[nH]cnc12 | 550 nM | 530 nM | > 1000 nM
7 | Brc1cc(CCN2CCN(c3ncccn3)CC2)cc2[nH]cnc12 | 26.7 nM | 129 nM | > 1000 nM
8 | Clc1ccccc1N1CCN(CCc2cc(Cl)c3nc[nH]c3c2)CC1 | 19.1 nM | 45.6 nM | > 1000 nM
9 | FC(F)(F)c1cccc(N2CCN(CCc3cc(Cl)c4nc[nH]c4c3)CC2)c1 | 200 nM | 20.7 nM | > 1000 nM
10 | Clc1cc(CCN2CCN(c3ccccc3)CC2)cc2[nH]cnc12 | 84.7 nM | 89.6 nM | > 1000 nM
11 | c1cnc(N2CCN(CCc3ccc4nc[nH]c4c3)CC2)nc1 | > 1000 nM | > 1000 nM | –
12 | FC(F)(F)c1cccc(N2CCN(CCc3cc(Br)c4nc[nH]c4c3)CC2)c1 | 5.77 nM | 0.14 nM | > 1000 nM
13 | COc1ccccc1N1CCN(CCc2cc(Cl)c3nc[nH]c3c2)CC1 | 5.49 nM | 5.2 nM | > 1000 nM
14 | COc1ccccc1N1CCN(CCc2ccc3nc[nH]c3c2)CC1 | 13.1 nM | 20.3 nM | –
15 | FC(F)(F)c1cccc(N2CCN(CCc3ccc4nc[nH]c4c3)CC2)c1 | 273 nM | 33 nM | > 1000 nM
